Test results taken from PubChem BioAssay AID504933 (The Scripps Research Institute Molecular Screening Center, 2011).

Biological target: Nuclear receptor subfamily 5 group A member 2 (Homo sapiens) (UniProt O00482)
Test: inhibition of LRH1-driven StAR promoter reporter, late-stage follow-up, LRH-1 inverse agonist project, cell-based, luminescence, assay provider, powder samples (AID 504933)
Conditions: HEK293T LRH1 + StAR-luciferase reporter, 20 h
In short: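 Test system: HEK293T with LRH1 plus StAR luciferase reporter. Read-out: IC50 from four-parameter sigmoidal fit of inhibition versus DMSO wells. Replication: triplicate wells per concentration. Controls: DMSO vehicle wells. Signal: luminescence. Incubation: 24 h bulk transfection before re-plating, then 20 h compound exposure.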

Chain of Nuclear receptor subfamily 5 group A member 2 (Homo sapiens) (O00482 whole entry, looked up): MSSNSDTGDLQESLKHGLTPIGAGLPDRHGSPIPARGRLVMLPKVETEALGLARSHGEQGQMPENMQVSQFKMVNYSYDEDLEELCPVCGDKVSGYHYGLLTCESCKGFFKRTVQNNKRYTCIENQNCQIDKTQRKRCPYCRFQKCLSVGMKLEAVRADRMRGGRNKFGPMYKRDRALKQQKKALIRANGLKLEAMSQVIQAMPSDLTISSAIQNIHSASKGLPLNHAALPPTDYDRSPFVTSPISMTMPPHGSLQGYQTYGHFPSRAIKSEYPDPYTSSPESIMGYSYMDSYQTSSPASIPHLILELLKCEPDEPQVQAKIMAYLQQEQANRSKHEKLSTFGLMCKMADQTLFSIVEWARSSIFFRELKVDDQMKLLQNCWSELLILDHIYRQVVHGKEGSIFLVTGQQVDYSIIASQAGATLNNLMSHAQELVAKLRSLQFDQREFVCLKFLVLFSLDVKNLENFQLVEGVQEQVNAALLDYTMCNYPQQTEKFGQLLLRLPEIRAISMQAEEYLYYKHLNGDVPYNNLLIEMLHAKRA

SMILES	IC50 [nM]
O=c1cc(N2CCN(c3cccc(Cl)c3)CC2)[nH]c(=O)n1C1CCCCC1	2050
O=c1cc(N2CCN(c3cccc(C(F)(F)F)c3)CC2)[nH]c(=O)n1C1CCCCC1	2120
